According to ChEMBL document CHEMBL4196017, “Design, synthesis and identification of silicon-containing HCV NS5A inhibitors with pan-genotype activity” (Eur J Med Chem, 2018):

What was measured:
[1] = Protein binding in rat plasma at 1 uM after 6 hrs by UPLC-MS/MS based equilibrium dialysis method; format: ADME, cell-free; conditions: read-out: PPB (converted)
Summary of the method: (§1)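 Equilibrium dialysis: plasma (pH 7.4) preincubated 15 min at 37 °C, spiked with compound at 1 or 10 µM (0.5% DMSO final); dialysed against 100 mM phosphate buffer pH 7.4, 6 h at 37 °C, 100 rpm; donor and receiver samples analysed by UPLC-MS/MS.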

[2] = Protein binding in dog plasma at 1 uM after 6 hrs by UPLC-MS/MS based equilibrium dialysis method; format: ADME, cell-free, Canis lupus familiaris; conditions: read-out: PPB (converted); summary of the method: as §1
[3] = biological target: T1, Cytochrome P450 1A2 (Homo sapiens, UniProt P05177); assay: Inhibition of CYP1A2 in human liver microsomes at 1 to 10 uM using phenacetin as substrate preincubated for 5 mins followed by NADPH addition measured after 30 mins by UPLC-MS/MS analysis relative to control; format: ADME; conditions: 0.5 h
T1 sequence (P05177 whole entry): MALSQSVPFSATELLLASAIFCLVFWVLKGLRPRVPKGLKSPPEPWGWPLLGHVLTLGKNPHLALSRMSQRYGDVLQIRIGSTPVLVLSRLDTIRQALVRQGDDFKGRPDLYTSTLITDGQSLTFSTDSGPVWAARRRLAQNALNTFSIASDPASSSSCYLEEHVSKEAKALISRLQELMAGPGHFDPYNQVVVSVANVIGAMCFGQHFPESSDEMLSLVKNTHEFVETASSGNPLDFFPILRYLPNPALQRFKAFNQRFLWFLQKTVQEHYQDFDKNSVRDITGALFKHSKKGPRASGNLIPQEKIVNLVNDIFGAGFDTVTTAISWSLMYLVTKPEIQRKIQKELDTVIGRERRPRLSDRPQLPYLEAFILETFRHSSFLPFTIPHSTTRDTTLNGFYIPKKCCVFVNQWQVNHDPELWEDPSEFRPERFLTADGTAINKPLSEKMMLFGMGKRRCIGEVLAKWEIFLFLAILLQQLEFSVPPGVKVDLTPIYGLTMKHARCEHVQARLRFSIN

[4] = biological target: Cytochrome P450 2D6 (Homo sapiens, UniProt P10635); assay: Inhibition of CYP2D6 in human liver microsomes at 1 to 10 uM using dextromethorphan as substrate preincubated for 5 mins followed by NADPH addition measured after 30 mins by UPLC-MS/MS analysis relative to control; format: ADME; conditions: 0.5 h
[5] = Metabolic stability in rat liver microsomes assessed as parent compound remaining at 0.2 uM preincubated for 5 mins followed by NADPH addition measured up to 60 mins by UPLC-MS/MS analysis; format: ADME, microsome; conditions: read-out: Stability
Summary of the method: (§2)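 Pooled mouse, rat or human liver microsomes 0.2 mg/mL with 1 mM NADPH, 5 mM MgCl2, 100 mM potassium phosphate pH 7.4 and 0.2 µM compound; 5-min preincubation at 37 °C, NADPH start, sampled at 5, 15, 30, 60 min; ice-cold acetonitrile stop; UPLC-MS/MS; percent parent remaining at 60 min.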

[6] = Protein binding in human plasma at 10 uM after 6 hrs by UPLC-MS/MS based equilibrium dialysis method; format: ADME, cell-free; conditions: read-out: PPB (converted); summary of the method: as §1
[7] = Ratio of drug uptake in Sprague-Dawley rat liver to plasma at 10 mg/kg, ig administered as single dose measured after 0.5 hrs by UPLC-MS/MS analysis; format: ADME, organism-based; conditions: po
[8] = biological target: hERG (KCNH2) (Homo sapiens, UniProt Q12809); assay: Inhibition of human ERG assessed as reduction in peak tail current at 3 uM at holding potential of -80 mV by patch clamp method relative to control
Summary of the method: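 Whole-cell patch clamp, room temperature; hold -80 mV, 2 s +50 mV depolarization then 3 s -50 mV repolarization every 30 s; peak tail current referenced to initial 50 ms step to -50 mV; 3 min vehicle stabilization, then test solution until stable (<5% over ~5 sweeps) or 6 min max; mean ± SD, n = 3.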

[9] = Tmax in beagle dog at 2 mg/kg, po administered as single dose by UPLC-MS/MS analysis; format: ADME, organism-based, Canis lupus familiaris; conditions: in vivo
[10] = system: Mus musculus; assay: Toxicity in ICR mouse assessed as monocyte level in serum at 150 mg/kg, po administered via gavage once daily for 14 days (reference value: 12.93 +/- 3.61%); format: organism-based; conditions: in vivo, 336 h
Summary of the method: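 Haematology on abdominal aortic blood taken at necropsy under ether anaesthesia after 14 daily gavage doses (20 ml/kg) in ICR mice, 5 per sex per group, vehicle control. Parameters: WBC, RBC, haemoglobin, platelets, reticulocyte ratio and differential leukocyte counts; mean ± SD, n = 10.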

[11] = Cmax in beagle dog at 2 mg/kg, po administered as single dose by UPLC-MS/MS analysis; format: ADME, organism-based, Canis lupus familiaris; design: dose 2 mg/kg, route oral; conditions: in vivo
[12] = Apparent permeability from basolateral to apical side in human Caco2 cells after 90 mins by UPLC-MS/MS analysis; format: ADME, cell-based; conditions: Caco-2
Summary of the method: (§3)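 Caco-2 cells on Transwell inserts grown 21-23 days to TEER ≥200 Ω cm²; rinsed with warm HBSS, preincubated 30 min at 37 °C in 2% BSA with or without inhibitor; compound in 2% BSA added apical or basolateral, 90 min at 37 °C; receiver sampled, UPLC-MS/MS; duplicate; Papp calculated.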

[13] = biological target: Cytochrome P450 2C9 (Homo sapiens, UniProt P11712); assay: Inhibition of CYP2C9 in human liver microsomes at 1 to 10 uM using tolbutamide as substrate preincubated for 5 mins followed by NADPH addition measured after 30 mins by UPLC-MS/MS analysis relative to control; format: ADME; conditions: 0.5 h
[14] = Cmax in mouse at 10 mg/kg, ig administered as single dose by UPLC-MS/MS analysis; format: ADME, organism-based; design: dose 10 mg/kg, route intragastric; conditions: in vivo, po
Summary of the method: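 Adult male mice (12 h light-dark, 22 °C, 55% humidity) fasted 12 h with free water, then given a single 10 mg/kg intragastric dose; plasma concentrations by UPLC-MS/MS; PK parameters calculated by software.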

[15] = Protein binding in mouse plasma at 10 uM after 6 hrs by UPLC-MS/MS based equilibrium dialysis method; format: ADME, cell-free; conditions: read-out: PPB (converted); summary of the method: as §1
[16] = Apparent permeability from apical to basolateral side in human Caco2 cells after 90 mins by UPLC-MS/MS analysis; format: ADME, cell-based; conditions: Caco-2; summary of the method: as §3
[17] = Metabolic stability in human liver microsomes assessed as parent compound remaining at 0.2 uM preincubated for 5 mins followed by NADPH addition measured up to 60 mins by UPLC-MS/MS analysis; format: ADME, microsome; conditions: read-out: Stability; summary of the method: as §2
[18] = Ratio of drug uptake in Sprague-Dawley rat liver to plasma at 10 mg/kg, ig administered as single dose measured after 8 hrs by UPLC-MS/MS analysis; format: ADME, organism-based; conditions: po
[19] = biological target: Cytochrome P450 2C19 (Homo sapiens, UniProt P33261); assay: Inhibition of CYP2C19 in human liver microsomes at 1 to 10 uM using (S)-mephenytoin as substrate preincubated for 5 mins followed by NADPH addition measured after 30 mins by UPLC-MS/MS analysis relative to control; format: ADME; conditions: 0.5 h
[20] = biological target: Cytochrome P450 3A4 (Homo sapiens, UniProt P08684); assay: Inhibition of CYP3A4 in human liver microsomes at 1 to 10 uM using nifedipine as substrate preincubated for 5 mins followed by NADPH addition measured after 30 mins by UPLC-MS/MS analysis relative to control; format: ADME; conditions: 0.5 h
Cytochrome P450 3A4, sequence (P08684 whole entry): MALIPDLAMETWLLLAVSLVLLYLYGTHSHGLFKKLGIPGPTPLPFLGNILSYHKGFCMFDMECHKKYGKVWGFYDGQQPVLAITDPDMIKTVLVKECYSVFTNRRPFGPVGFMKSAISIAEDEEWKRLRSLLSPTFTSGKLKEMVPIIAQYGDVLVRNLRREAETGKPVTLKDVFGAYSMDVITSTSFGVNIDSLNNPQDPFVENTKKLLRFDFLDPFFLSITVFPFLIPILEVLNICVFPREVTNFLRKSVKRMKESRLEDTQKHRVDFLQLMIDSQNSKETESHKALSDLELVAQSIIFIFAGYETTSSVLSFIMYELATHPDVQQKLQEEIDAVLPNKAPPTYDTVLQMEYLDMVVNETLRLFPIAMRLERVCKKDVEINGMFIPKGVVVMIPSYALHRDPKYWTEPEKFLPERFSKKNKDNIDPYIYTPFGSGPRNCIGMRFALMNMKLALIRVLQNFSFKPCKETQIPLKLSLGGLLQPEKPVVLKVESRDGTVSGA

hERG (KCNH2), sequence (Q12809 whole entry): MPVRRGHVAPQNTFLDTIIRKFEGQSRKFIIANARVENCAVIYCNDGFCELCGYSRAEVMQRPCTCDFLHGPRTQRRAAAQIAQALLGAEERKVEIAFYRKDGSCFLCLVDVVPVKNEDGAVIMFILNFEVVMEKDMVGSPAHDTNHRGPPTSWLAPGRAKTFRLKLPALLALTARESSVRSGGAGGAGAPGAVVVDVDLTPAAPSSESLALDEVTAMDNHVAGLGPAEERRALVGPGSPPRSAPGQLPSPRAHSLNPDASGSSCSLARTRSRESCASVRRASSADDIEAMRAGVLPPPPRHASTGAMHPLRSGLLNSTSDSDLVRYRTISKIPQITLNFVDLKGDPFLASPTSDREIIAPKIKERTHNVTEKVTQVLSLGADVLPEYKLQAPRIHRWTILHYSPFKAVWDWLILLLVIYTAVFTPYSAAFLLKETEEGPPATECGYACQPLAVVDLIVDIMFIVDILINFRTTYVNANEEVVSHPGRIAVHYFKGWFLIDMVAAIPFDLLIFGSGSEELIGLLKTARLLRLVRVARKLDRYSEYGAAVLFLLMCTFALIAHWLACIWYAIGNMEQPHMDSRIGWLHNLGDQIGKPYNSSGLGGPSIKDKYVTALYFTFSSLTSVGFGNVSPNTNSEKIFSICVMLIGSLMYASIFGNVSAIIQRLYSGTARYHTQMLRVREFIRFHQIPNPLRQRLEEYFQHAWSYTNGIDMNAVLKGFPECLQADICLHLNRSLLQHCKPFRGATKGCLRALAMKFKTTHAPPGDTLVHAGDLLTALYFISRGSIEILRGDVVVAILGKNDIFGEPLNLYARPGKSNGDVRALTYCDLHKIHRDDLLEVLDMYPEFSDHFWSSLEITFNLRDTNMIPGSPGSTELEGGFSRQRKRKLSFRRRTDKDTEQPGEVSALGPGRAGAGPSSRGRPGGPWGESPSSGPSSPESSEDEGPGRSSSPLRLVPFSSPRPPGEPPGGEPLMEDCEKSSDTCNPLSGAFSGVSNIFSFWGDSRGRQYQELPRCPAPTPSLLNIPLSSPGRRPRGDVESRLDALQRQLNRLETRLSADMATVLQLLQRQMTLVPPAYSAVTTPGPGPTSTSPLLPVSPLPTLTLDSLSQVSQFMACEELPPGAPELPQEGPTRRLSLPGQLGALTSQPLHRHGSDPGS
Cytochrome P450 2D6, sequence (P10635 whole entry): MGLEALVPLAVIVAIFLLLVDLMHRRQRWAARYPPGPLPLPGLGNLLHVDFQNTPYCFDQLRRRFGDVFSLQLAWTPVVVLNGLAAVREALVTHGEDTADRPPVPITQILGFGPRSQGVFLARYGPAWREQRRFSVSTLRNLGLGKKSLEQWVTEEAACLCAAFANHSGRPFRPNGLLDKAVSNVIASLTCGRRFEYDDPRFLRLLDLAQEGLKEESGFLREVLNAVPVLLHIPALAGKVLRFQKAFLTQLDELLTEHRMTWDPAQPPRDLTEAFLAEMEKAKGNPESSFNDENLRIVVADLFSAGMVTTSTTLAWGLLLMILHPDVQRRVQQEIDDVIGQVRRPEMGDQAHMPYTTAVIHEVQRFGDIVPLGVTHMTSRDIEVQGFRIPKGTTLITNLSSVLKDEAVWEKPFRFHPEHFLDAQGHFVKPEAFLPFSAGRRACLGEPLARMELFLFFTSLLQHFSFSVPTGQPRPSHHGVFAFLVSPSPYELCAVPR
Cytochrome P450 2C19, sequence (P33261 whole entry): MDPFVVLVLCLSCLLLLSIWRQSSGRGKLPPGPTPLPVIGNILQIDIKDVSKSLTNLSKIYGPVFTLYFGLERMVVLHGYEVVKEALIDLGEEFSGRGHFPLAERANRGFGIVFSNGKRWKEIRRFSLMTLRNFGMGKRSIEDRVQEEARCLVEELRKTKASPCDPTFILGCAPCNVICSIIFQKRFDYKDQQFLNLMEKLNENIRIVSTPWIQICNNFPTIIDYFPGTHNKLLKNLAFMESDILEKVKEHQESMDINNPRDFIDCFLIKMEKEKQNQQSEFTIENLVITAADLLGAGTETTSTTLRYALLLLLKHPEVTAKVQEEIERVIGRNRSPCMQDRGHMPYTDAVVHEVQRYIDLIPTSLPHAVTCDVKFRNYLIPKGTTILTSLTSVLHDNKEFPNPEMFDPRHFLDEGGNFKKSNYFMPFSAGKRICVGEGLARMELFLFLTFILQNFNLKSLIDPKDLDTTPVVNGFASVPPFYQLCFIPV
Cytochrome P450 2C9, sequence (P11712 whole entry): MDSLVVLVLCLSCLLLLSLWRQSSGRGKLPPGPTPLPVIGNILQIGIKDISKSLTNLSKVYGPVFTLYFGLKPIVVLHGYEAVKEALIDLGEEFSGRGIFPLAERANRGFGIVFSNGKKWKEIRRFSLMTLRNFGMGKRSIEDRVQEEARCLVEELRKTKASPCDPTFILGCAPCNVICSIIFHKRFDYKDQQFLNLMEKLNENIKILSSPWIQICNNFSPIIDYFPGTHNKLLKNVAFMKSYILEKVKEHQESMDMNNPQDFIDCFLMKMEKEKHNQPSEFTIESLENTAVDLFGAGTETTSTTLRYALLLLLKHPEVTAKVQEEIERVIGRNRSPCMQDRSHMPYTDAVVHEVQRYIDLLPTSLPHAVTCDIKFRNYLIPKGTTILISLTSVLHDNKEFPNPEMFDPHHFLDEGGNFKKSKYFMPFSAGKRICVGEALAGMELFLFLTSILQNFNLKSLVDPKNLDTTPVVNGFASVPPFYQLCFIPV

With `CC[Si](CC)(CC)c1ccc(N2[C@H](c3ccc(NC(=O)[C@@H]4CCCN4C(=O)[C@@H](NC(=O)OC)C(C)C)cc3)CC[C@H]2c2ccc(NC(=O)[C@@H]3CCCN3C(=O)[C@@H](NC(=O)OC)C(C)C)cc2)cc1` the fraction unbound at 6 h, 1 µM [1] was 9e-05, the fraction unbound at 6 h, 1 µM [2] was 4e-05 and the “inhibition (INH)” value [3] was “Not Active”. The “inhibition (INH)” value [4] was “Not Active”, the remaining at 1 h, 0.2 µM [5] was 98% and the fraction unbound at 6 h, 10 µM [6] was 8e-05. For the same compound, the Kp at 0.5 h [7] was 7.22, the inhibition at 3 µM [8] was 6.9% and the Tmax [9] was 10.5 h. It also gave an Activity [10] of 12.44%, a Cmax [11] of 29.2 ng/mL and a Papp B→A at 1.5 h [12] of 0.05 ×10⁻⁶ cm/s. For the same compound, the “inhibition (INH)” value [13] was “Not Active”, the Cmax [14] was 198 ng/mL and the fraction unbound at 6 h, 10 µM [15] was 0.00011. The Papp A→B at 1.5 h [16] was 0.07 ×10⁻⁶ cm/s, the remaining at 1 h, 0.2 µM [17] was 85.6% and the Kp at 8 h [18] was 52.9. For the same compound, the “inhibition (INH)” value [19] was “Not Active” and the “inhibition (INH)” value [20] was “Not Active”.

With `COC(=O)N[C@H](C(=O)N1CCC[C@H]1C(=O)Nc1ccc([C@@H]2CC[C@@H](c3ccc(NC(=O)[C@@H]4CCCN4C(=O)[C@@H](NC(=O)OC)C(C)C)cc3)N2c2ccc(C(C)(C)C)cc2)cc1)C(C)C` [OMBITASVIR] the fraction unbound at 6 h, 1 µM [1] was 2e-05, the fraction unbound at 6 h, 1 µM [2] was 2e-05 and the “inhibition (INH)” value [3] was “Not Active”. For the same compound, the “inhibition (INH)” value [4] was “Not Active”, the remaining at 1 h, 0.2 µM [5] was 101% and the fraction unbound at 6 h, 10 µM [6] was 4e-05. For the same compound, the Kp at 0.5 h [7] was 43.4, the inhibition at 3 µM [8] was 1.1% and the Tmax [9] was 8.3 h. For the same compound, the Cmax [11] was 15.7 ng/mL, the Papp B→A at 1.5 h [12] was 0.54 ×10⁻⁶ cm/s and the “inhibition (INH)” value [13] was “Not Active”. The Cmax [14] was 583 ng/mL, the fraction unbound at 6 h, 10 µM [15] was 1e-05 and the Papp A→B at 1.5 h [16] was 0.08 ×10⁻⁶ cm/s. The remaining at 1 h, 0.2 µM [17] was 96.2%, the Kp at 8 h [18] was 33.5 and the “inhibition (INH)” value [19] was “Not Active”. For the same compound, the “inhibition (INH)” value [20] was “Not Active”.
